Data from ChEMBL document CHEMBL3596176, “Geleganidines A-C, Unusual Monoterpenoid Indole Alkaloids from Gelsemium elegans” (J Nat Prod, 2015).

Tests used:
[1] = test system: MCF7; test: Cytotoxicity against human MCF7 cells assessed as inhibition of cell growth after 72 hrs by MTT assay; assay type: functional, cell-based; conditions: MCF7, 72 h
In short: (§1)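 Cells kept in RPMI 1640 plus 10% FBS at 37 °C in humidified 5% CO2. Seeded for 24 h, then exposed to a range of compound concentrations for 72 h. MTT (5 mg/mL solution) added, followed by 4 h incubation. Medium removed and formazan dissolved in DMSO; absorbance at 570 nm. IC50 taken from dose-response curves, reported as mean ± SD.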

[2] = Cytotoxicity against rat PC12 cells assessed as inhibition of cell growth after 72 hrs by MTT assay; assay type: functional, cell-based; conditions: PC-12, 72 h; in short: as §1

Row | SMILES | IC50 [1] [µM] | IC50 [2] [µM]
1 | C/C=C1\CN2C(=O)[C@]3(c4ccc(OC)cc4NOC)C[C@H]2[C@H]2CO[C@@H]3C[C@@H]12 | > 50 | > 50
2 | C/C=C1\CN(C=O)[C@H]2C[C@@]3(C(=O)N(OC)c4cc(OC)ccc43)[C@H]3C[C@@H]1[C@@H]2CO3 | > 50 | > 50
3 | C/C=C1\CN[C@H]2C[C@@]3(C(=O)N(OC)c4ccccc43)[C@H]3C[C@@H]1[C@@H]2CO3 | > 50 | > 50
4 | C/C=C1\CN2C(=O)[C@]3(c4ccc(OC)cc4N)C[C@H]2[C@H]2CO[C@@H]3C[C@@H]12 | > 50 | > 50
5 | C/C=C1\CN(C(=O)N2C/C(=C\C)[C@@H]3C[C@H]4OC[C@@H]3[C@@H]2C[C@@]42C(=O)N(OC)c3cc(OC)ccc32)[C@H]2C[C@@]3(C(=O)N(OC)c4ccccc43)[C@H]3C[C@@H]1[C@@H]2CO3 | > 50 | 16.1
6 | C/C=C1\CN2C(=O)[C@]3(c4ccc(OC)cc4/N=N/c4cc(OC)ccc4[C@@]45C[C@H]6[C@H]7CO[C@@H]4C[C@H]7/C(=C/C)CN6C5=O)C[C@H]2[C@H]2CO[C@@H]3C[C@@H]12 | 38.4 | > 50
7 | C/C=C1\CN[C@H]2C[C@@]3(C(=O)N(OC)c4cc(OC)ccc43)[C@H]3C[C@@H]1[C@@H]2CO3 | > 50 | > 50
